Activity calls are given as the source filed them. The rule behind the calls is not given here.

What is called AUC(0-inf) is the area under the concentration-time curve extrapolated to infinity. A word on the IC50: it is the point on the concentration scale where inhibition reaches its midpoint. A word on the ED50: it is the midpoint of the dose-response relation. As a reminder, the Cmax is the maximum level reached in the sampled fluid or tissue. One may read the clearance as a measure of how efficiently the substance is removed, as volume per time.

Series [1] is described as follows: Volume of distribution at steady state in cynomolgus monkey at […], iv. The arrangement: dose 0.25 mg/kg, route intravenous. It is filed as ADME, organism-based, Macaca fascicularis. The conditions noted are these: in vivo, read-out: Vdss.
The nature of series [2]: AUC (0 to infinity) in Sprague-Dawley rat at 5 mg/kg, po. The arrangement: time infinity, dose 5 mg/kg, route oral. The conditions noted are these: plasma. It is filed as ADME, organism-based.
The nature of series [3]: AUC (0 to infinity) in Sprague-Dawley rat at 0.5 mg/kg, iv. It is filed as ADME, organism-based. Details: time infinity, dose 0.5 mg/kg, route intravenous. The conditions noted are these: plasma.
For series [4], the target named is T1, Mineralocorticoid receptor (Homo sapiens, UniProt P08235).
T1 sequence (P08235 whole entry): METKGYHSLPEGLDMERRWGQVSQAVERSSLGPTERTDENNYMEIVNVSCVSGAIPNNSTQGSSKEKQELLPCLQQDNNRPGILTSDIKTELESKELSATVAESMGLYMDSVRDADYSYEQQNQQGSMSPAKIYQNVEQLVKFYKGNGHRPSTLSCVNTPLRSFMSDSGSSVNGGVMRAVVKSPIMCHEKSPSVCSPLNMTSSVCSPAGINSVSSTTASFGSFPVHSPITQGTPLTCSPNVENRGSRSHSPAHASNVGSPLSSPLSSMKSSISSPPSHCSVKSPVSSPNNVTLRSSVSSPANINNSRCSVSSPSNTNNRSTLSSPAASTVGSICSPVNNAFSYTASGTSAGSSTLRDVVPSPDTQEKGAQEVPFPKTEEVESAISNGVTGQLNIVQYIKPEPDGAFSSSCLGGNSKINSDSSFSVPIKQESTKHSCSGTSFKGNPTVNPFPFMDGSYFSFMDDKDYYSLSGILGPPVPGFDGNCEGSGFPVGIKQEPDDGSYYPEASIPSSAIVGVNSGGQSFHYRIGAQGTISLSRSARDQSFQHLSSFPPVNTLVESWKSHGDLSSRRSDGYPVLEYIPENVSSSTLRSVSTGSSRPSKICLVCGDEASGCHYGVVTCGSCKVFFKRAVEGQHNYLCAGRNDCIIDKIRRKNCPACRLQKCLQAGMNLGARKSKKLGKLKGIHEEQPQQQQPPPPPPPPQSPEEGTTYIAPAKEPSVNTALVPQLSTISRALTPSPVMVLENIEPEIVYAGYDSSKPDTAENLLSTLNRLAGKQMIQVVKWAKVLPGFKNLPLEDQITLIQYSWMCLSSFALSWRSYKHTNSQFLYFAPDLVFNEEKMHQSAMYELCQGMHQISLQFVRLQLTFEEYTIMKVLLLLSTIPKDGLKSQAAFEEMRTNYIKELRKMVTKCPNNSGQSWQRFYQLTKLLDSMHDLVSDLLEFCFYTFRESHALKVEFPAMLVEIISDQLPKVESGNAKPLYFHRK
Kind of series: Antagonist activity at human MR ligand binding domain expressed in african green monkey COS7 cells in presence of aldosterone by Gal4 hybrid assay. The class given is cell-based, COS-7. The method, boiled down: (§1)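 Gal4-steroid receptor LBD fusion plasmid plus GAL4_UAS (5 copies, E1b TATA)-luciferase reporter, 50 ng/well each, transfected 16 h into COS-7 cells grown in phenol red-free DMEM with 10% charcoal/dextran-treated FBS. Compound treatment 20 h, then luciferase read-out. Antagonist mode uses 3 nM aldosterone (hMR) or 5 nM 17β-estradiol (hER). Values are the average of at least duplicate determinations.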

In series [5] the test system is Cynomolgus monkey. Briefly: Inhibition of ovulation in cynomolgus monkey assessed as luteal phase progesterone surge at 3 mg/kg. The conditions noted are these: Macaca fascicularis. It is filed as functional. In a few lines:
(§2)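 Normally cycling cynomolgus monkeys dosed orally, daily at 1, 3 or 10 mg/kg (n=4–6) or vehicle (n=2), in 2% Tween 80/0.5% methylcellulose for 30 days from cycle day 2. Serum sampled three times weekly; progesterone measured by radioimmunoassay to detect a luteal-phase rise as the sign of ovulation.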

In the next series the test system is Rhesus monkey. Briefly: Effect on ovulation rate of rhesus monkey. The class given is functional, organism-based. The conditions noted are these: Macaca mulatta. In a few lines: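 Adult female rhesus macaques (n=3) with regular cycles dosed 10 mg/(kg·day) po in 2% Tween 80/0.5% methylcellulose with cherry flavoring for 28 days from cycle day 2. Serum estradiol and progesterone measured every 3 days. Necropsy on day 28. Uterine weights are of half the uterus; KI-67 and mitotic indices counted per 1000 cells. Values given as mean ± SE.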

Series [6] in a line: Cmax in Sprague-Dawley rat at 5 mg/kg, po. The arrangement: dose 5 mg/kg, route oral. The settings on record: in vivo. The class given is ADME, organism-based. The method, boiled down: (§3)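 Female Sprague–Dawley rats dosed as 1-in-4 cassette or discrete studies. iv in DMSO/PEG200 20:80; po in aqueous 2% Tween 80/0.5% methyl cellulose. Parameters reported: C0, Cmax, t1/2, plasma clearance, Vss, AUC0-inf and %F.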

A short description of series [7]: Volume of distribution at steady state in Sprague-Dawley rat at 0.5 mg/kg, iv. It is filed as ADME, organism-based. The arrangement: dose 0.5 mg/kg, route intravenous. The conditions noted are these: in vivo, read-out: Vdss. The method, boiled down:
as §3

Series [8] deals with Cynomolgus monkey. Kind of series: Induction of early menses in cynomolgus monkey at 5 mg/kg, po. The arrangement: dose 5 mg/kg, route oral. The settings on record: in vivo. The class given is organism-based, Macaca fascicularis.
Another series deals with Rattus norvegicus. Briefly: Drug level in Sprague-Dawley rat at 1 mg/kg, iv. The arrangement: dose 1 mg/kg, route intravenous. It is filed as ADME, organism-based. The settings on record: in vivo. In a few lines:
as §3

The nature of series [9]: Plasma clearance in cynomolgus monkey at […], iv. Details: dose 0.25 mg/kg, route intravenous. It is filed as ADME, organism-based, Macaca fascicularis.
Series [10] has as its target T2, Estrogen receptor (Homo sapiens) (UniProt P03372).
T2 sequence (whole entry): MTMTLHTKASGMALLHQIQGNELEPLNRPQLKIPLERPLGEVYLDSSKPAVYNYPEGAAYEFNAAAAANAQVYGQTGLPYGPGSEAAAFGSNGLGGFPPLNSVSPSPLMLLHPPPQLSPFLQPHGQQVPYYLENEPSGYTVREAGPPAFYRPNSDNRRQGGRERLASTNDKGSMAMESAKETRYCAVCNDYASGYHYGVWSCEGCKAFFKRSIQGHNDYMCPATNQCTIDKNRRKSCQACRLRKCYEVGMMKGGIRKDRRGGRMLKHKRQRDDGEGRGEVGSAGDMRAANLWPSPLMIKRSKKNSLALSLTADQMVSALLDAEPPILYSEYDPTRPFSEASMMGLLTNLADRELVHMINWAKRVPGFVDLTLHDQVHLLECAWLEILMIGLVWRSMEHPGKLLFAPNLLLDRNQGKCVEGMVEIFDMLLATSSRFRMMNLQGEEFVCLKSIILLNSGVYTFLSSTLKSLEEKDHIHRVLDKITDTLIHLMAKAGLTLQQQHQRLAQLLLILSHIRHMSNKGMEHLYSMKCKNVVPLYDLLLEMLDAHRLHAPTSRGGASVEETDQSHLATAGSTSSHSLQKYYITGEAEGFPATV
Briefly: Agonist activity at human ER ligand binding domain expressed in african green monkey COS7 cells by Gal4 hybrid assay. It is filed as cell-based. The settings on record: COS-7. The method, boiled down:
as §1

The subject of series [11] is Cynomolgus monkey. Kind of series: Inhibition of ovulation in cynomolgus monkey assessed as basal level of progesterone at 10 mg/kg. The class given is functional, organism-based. The settings on record: Macaca fascicularis. Details: dose 10 mg/kg. The method, boiled down: as §2

`Cn1c(C#N)ccc1-c1cc(F)c2c(c1)C(C)(C)C(=O)N2`: the Vd in [1] amounted to 3.9 L/kg; in series [7], 2.9 L/kg. Also, the AUC(0-inf) in [2] was 7150 ng·h/mL; in series [3], 1980 ng·h/mL. In addition, the IC50 in series [4] amounted to 3.7 µM. In the series with Cynomolgus monkey [5], the ED50 was 1.6 mg/kg. Further, the outcome (in the series with Rhesus monkey; in [10]) was inactive. The same compound registered a Cmax in series [6] of 414 ng/mL. The compound also registered an Activity in the series with Cynomolgus monkey [8] of 75%. The compound further displayed a Drug uptake in the series with Rattus norvegicus of 528 ng/mL. This compound also returned a clearance in series [9] of 7 mL/min/kg. Moreover, the outcome with Cynomolgus monkey [11] was Active.

The values are drawn from ChEMBL document CHEMBL1144664, “Design, synthesis, and SAR of new pyrrole-oxindole progesterone receptor modulators leading to 5-(7-fluoro-3,3-dimethyl-2-oxo-2,3-dihydro-1H-indol-5-yl)-1-methyl-1H-pyrrole-2-carbonitrile (WAY-255348)” (J Med Chem, 2008).
